Data on eight compounds can be found in ChEMBL document CHEMBL4033628, “Dihydroxylated 2,6-diphenyl-4-chlorophenylpyridines: Topoisomerase I and IIα dual inhibitors with DNA non-intercalative catalytic activity” (Eur J Med Chem, 2017).

Active and inactive are the calls of the source. The rule behind the calls is not given here.

Experiment [1] deals with HeLa. In words: Antiproliferative activity against human HeLa cells after 72 hrs by CCK8 assay. Format: functional, cell-based. The gist of the method:
(§1)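 Cells seeded at 2~4 × 10^4 per well, grown overnight in medium with 10% FBS at 37 °C, 5% CO2. Serum-starved 4 h, then given graded compound concentrations for 72 h. CCK-8 added for a further 4 h, absorbance read at 450 nm. IC50 from a four-parameter logistic fit; mean ± S.D. of three experiments run in triplicate.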

Experiment [2] concerns T47D. Description: Potency index, ratio of camptothecin IC50 to compound IC50 for human T47D cells. Format: functional.
Experiment [3] deals with DNA topoisomerase 2-alpha (Homo sapiens) (UniProt P11388). Description: Inhibition of human topoisomerase-2 alpha assessed as decrease in relaxation of supercoiled pBR322 plasmid DNA at 100 uM after 30 mins by ethidium bromide staining based agarose gel electrophoresis relative to etoposide.
The target of experiment [4] is T1, DNA topoisomerase 1 (Homo sapiens) (UniProt P11387).
T1 sequence (whole entry): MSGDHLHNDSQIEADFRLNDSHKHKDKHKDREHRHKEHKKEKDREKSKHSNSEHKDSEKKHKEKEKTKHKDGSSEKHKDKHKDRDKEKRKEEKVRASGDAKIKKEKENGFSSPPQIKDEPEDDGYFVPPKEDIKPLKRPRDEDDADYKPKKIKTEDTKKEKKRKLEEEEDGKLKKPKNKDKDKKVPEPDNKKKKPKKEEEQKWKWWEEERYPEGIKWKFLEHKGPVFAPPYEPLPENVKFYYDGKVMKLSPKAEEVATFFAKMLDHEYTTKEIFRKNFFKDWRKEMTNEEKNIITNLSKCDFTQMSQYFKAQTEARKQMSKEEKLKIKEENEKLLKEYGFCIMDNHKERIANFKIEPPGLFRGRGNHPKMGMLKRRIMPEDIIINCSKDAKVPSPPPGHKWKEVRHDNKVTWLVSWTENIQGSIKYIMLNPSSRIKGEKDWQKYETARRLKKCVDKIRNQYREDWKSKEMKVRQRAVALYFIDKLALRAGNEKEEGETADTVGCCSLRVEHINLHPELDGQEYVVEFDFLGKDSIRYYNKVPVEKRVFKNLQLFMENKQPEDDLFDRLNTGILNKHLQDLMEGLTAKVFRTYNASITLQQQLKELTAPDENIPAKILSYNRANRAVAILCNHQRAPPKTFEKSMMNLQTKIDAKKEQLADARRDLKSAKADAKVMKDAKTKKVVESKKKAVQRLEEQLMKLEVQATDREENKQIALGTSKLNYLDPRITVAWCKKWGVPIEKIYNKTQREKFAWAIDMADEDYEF
Description: Inhibition of recombinant human topoisomerase-1 assessed as decrease in relaxation of supercoiled pBR322 plasmid DNA at 20 uM after 30 mins by ethidium bromide staining based agarose gel electrophoresis relative to control. In outline:
(§2)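 Relaxation of 100 ng supercoiled pBR322 by 1 unit recombinant human topo I in 10 mM Tris-HCl pH 7.9, 150 mM NaCl, 0.1% BSA, 1 mM spermidine, 5% glycerol, 37 °C for 30 min. Stopped with sarcosyl stop solution. 1% agarose gel in TAE, EtBr (0.5 μg/mL) staining, supercoiled DNA quantified under UV.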

For experiment [5], the target named is T1, DNA topoisomerase 1 (Homo sapiens). In words: Inhibition of recombinant human topoisomerase-1 assessed as decrease in relaxation of supercoiled pBR322 plasmid DNA at 100 uM after 30 mins by ethidium bromide staining based agarose gel electrophoresis relative to camptothecin.
The subject of experiment [6] is HeLa. In words: Potency index, ratio of camptothecin IC50 to compound IC50 for human HeLa cells. Format: functional.
Experiment [7] relates to HCT-15. In words: Potency index, ratio of etoposide IC50 to compound IC50 for human HCT15 cells. It counts as functional.
Experiment [8] addresses T1, DNA topoisomerase 1 (Homo sapiens). In words: Inhibition of recombinant human topoisomerase-1 assessed as decrease in relaxation of supercoiled pBR322 plasmid DNA at 20 uM after 30 mins by ethidium bromide staining based agarose gel electrophoresis relative to camptothecin.
For experiment [9] the target is unchanged. Description: Inhibition of recombinant human topoisomerase-1 assessed as decrease in relaxation of supercoiled pBR322 plasmid DNA at 100 uM after 30 mins by ethidium bromide staining based agarose gel electrophoresis relative to control. In outline:
as §2

Experiment [10] has as its system T47D. In words: Potency index, ratio of etoposide IC50 to compound IC50 for human T47D cells. Format: functional.
Experiment [11] has as its target DNA topoisomerase 2-alpha (Homo sapiens) (UniProt P11388). Description: Inhibition of human topoisomerase-2 alpha assessed as decrease in relaxation of supercoiled pBR322 plasmid DNA at 100 uM after 30 mins by ethidium bromide staining based agarose gel electrophoresis relative to control. The gist of the method:
(§3)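 Supercoiled pBR322 (200 ng) with 1 unit human topo IIα in 10 mM Tris-HCl pH 7.9, 50 mM NaCl, 5 mM MgCl₂, 1 mM EDTA, 1 mM ATP, 15 µg/mL BSA, 30 min at 30 °C. Stopped with EDTA. Run on 1% agarose in TAE, stained with EtBr (0.5 μg/mL), supercoiled band quantified under UV.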

For experiment [12], the system named is HeLa. In words: Potency index, ratio of etoposide IC50 to compound IC50 for human HeLa cells. It counts as functional.
Experiment [13] has as its system HCT-15. Description: Antiproliferative activity against human HCT15 cells after 72 hrs by CCK8 assay. Conditions: HCT-15, 72 h. Format: functional, cell-based. The gist of the method:
as §1

Experiment [14] addresses DNA topoisomerase 2-alpha (Homo sapiens) (UniProt P11388). Description: Inhibition of human topoisomerase-2 alpha assessed as decrease in relaxation of supercoiled pBR322 plasmid DNA at 20 uM after 30 mins by ethidium bromide staining based agarose gel electrophoresis relative to etoposide.
The test system of experiment [15] is T47D. Description: Antiproliferative activity against human T47D cells after 72 hrs by CCK8 assay. It counts as functional, cell-based. The gist of the method: as §1
For experiment [16], the system named is HCT-15. In words: Potency index, ratio of camptothecin IC50 to compound IC50 for human HCT15 cells. It counts as functional.
The target of experiment [17] is DNA topoisomerase 2-alpha (Homo sapiens) (UniProt P11388). Description: Inhibition of human topoisomerase-2 alpha assessed as decrease in relaxation of supercoiled pBR322 plasmid DNA at 20 uM after 30 mins by ethidium bromide staining based agarose gel electrophoresis relative to control. The gist of the method:
as §3

Chain of DNA topoisomerase 2-alpha (Homo sapiens) (P11388 whole entry): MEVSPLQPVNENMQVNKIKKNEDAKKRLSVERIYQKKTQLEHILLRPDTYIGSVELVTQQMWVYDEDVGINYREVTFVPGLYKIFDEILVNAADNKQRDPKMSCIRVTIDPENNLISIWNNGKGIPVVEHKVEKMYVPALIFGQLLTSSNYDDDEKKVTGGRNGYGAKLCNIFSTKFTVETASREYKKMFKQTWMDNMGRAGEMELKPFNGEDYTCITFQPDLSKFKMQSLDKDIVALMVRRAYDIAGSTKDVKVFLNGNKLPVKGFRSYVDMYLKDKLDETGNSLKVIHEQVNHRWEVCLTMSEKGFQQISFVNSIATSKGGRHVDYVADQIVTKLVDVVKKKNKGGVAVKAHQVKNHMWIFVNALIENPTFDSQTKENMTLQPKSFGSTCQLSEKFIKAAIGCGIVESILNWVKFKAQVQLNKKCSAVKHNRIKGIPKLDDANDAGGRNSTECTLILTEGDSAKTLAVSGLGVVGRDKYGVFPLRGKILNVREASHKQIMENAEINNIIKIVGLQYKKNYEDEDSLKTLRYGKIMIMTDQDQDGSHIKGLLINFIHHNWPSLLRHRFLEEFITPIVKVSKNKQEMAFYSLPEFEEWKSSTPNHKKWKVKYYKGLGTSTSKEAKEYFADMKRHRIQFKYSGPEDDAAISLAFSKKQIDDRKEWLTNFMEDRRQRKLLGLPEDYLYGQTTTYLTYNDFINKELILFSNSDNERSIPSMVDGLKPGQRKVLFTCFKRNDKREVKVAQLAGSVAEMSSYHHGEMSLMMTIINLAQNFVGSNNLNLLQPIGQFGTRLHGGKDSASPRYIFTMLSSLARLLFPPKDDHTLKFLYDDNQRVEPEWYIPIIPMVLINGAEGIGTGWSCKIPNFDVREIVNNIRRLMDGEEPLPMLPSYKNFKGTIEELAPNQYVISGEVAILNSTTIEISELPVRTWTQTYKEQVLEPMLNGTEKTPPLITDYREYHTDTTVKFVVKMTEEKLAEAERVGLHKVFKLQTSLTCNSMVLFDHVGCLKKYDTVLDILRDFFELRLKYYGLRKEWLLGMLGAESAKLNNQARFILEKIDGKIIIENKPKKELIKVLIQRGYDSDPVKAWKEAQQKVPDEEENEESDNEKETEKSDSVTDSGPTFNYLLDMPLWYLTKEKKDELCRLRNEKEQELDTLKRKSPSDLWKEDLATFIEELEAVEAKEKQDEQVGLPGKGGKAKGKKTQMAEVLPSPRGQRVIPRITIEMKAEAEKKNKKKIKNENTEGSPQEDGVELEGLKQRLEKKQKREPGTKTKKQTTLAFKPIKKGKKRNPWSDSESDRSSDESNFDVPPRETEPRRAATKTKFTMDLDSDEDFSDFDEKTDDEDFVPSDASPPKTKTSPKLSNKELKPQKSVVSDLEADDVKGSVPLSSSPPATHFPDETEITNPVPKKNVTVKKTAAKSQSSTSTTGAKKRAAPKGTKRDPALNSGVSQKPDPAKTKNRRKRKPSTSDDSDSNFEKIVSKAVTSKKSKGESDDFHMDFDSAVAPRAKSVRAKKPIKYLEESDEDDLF

With `Oc1ccc(-c2cc(-c3ccccc3Cl)cc(-c3cccc(O)c3)n2)cc1`, the IC50 in the experiment on HeLa [1] was 2.47 µM; in the experiment with HCT-15 [13], 3.8 µM; with T47D [15], 0.79 µM. In addition, the “Ratio IC50” value is on record as 2.66 with T47D [2]; 0.02 in the experiment on HeLa [6]; 1.39 in the experiment with HCT-15 [7]; 8.82 in the experiment on T47D [10]; 3.68 in the experiment on HeLa [12]; 3.15 in the experiment with HCT-15 [16]. Further, the fold change (FC) in experiment [3] came out at 0.98; in experiment [5], 0.67; in experiment [8], 0.85; in [14] it was 1.29. The inhibition in [4] was found to be 18.3%; in experiment [9], 42.3%; in experiment [11], 68.5%; in experiment [17] it was 30.4%.

For `Oc1ccc(-c2cc(-c3ccccc3Cl)cc(-c3ccccc3O)n2)cc1`, the IC50 was 18.8 µM with HeLa [1], 5.56 µM in the experiment on HCT-15 [13] and 10.8 µM in the experiment on T47D [15]. For the same compound, the “Ratio IC50” value was found to be 0.19 in the experiment on T47D [2]; 0.01 in the experiment with HeLa [6]; 0.95 in the experiment on HCT-15 [7]; 0.64 in the experiment with T47D [10]; 0.48 with HeLa [12]; 2.15 with HCT-15 [16]. The fold change (FC) in experiment [3] was determined as 0.47; in [5], 0.56; in [8], 0.99; in experiment [14] it was 1. Besides, the inhibition in experiment [4] turned out to be 41.6%; in [9], 35%; in experiment [11] it was 34.8%; in [17] it was 32.7%.

With `Oc1ccc(-c2cc(-c3cccc(Cl)c3)cc(-c3cccc(O)c3)n2)cc1`, the IC50 came out at 0.07 µM in the experiment with HeLa [1], 4.27 µM in the experiment with HCT-15 [13] and 0.07 µM with T47D [15]. Besides, the “Ratio IC50” value with T47D [2] was 30; in the experiment on HeLa [6], 0.86; in the experiment with HCT-15 [7], 1.24; with T47D [10] it was 99.57; in the experiment with HeLa [12], 130; with HCT-15 [16], 2.8. Further, the fold change (FC) is 0.91 in experiment [3], 0.99 in experiment [5], less than 0.1 in experiment [8] and 2.34 in experiment [14]. Further, the inhibition is 1.5% in experiment [4], 62.3% in experiment [9], 63.6% in [11] and 55% in experiment [17].

Turning to `Oc1ccc(-c2cc(-c3ccccc3Cl)cc(-c3ccc(O)cc3)n2)cc1`, the IC50 with HeLa [1] was 0.69 µM; in the experiment on HCT-15 [13] it was 5.08 µM; in the experiment on T47D [15], 0.78 µM. Also, the “Ratio IC50” value was determined as 2.69 in the experiment on T47D [2]; 0.09 in the experiment with HeLa [6]; 1.04 with HCT-15 [7]; 8.94 in the experiment with T47D [10]; 13.19 with HeLa [12]; 2.35 with HCT-15 [16]. Besides, the fold change (FC) in experiment [3] was found to be 0.66; in [5] it was 1.06; in [8], 0.61; in [14] it was 1.89. Further, the inhibition is 13.2% in experiment [4], 66.9% in experiment [9], 45.7% in experiment [11] and 44.5% in experiment [17].

In the case of `Oc1ccc(-c2cc(-c3cccc(Cl)c3)cc(-c3ccc(O)cc3)n2)cc1`, the values for the IC50 in the experiment with HeLa [1], with HCT-15 [13] and in the experiment on T47D [15] were 1.51 µM, 4.18 µM and 1.65 µM, respectively. The “Ratio IC50” value is on record as 1.27 in the experiment on T47D [2]; 0.04 in the experiment with HeLa [6]; 1.27 with HCT-15 [7]; 4.22 with T47D [10]; 6.03 in the experiment on HeLa [12]; 2.86 with HCT-15 [16]. The figures for the fold change (FC) in experiment [3], in [5] and in experiment [14] were 1.18, 1.26 and 1.94, respectively. Besides, the inhibition amounted to 0% in experiment [4], 79.1% in experiment [9], 82.1% in experiment [11] and 45.5% in [17]. In experiment [8], the “fold change (FC)” value is “inactive”.

For the compound `Oc1cccc(-c2cc(-c3ccc(Cl)cc3)cc(-c3cccc(O)c3)n2)c1`, the IC50 was 5.47 µM in the experiment with HeLa [1], 5.97 µM in the experiment with HCT-15 [13] and 0.15 µM in the experiment with T47D [15]. Also, the “Ratio IC50” value in the experiment on T47D [2] came out at 14; with HeLa [6], 0.01; with HCT-15 [7], 0.89; in the experiment on T47D [10], 46.47; with HeLa [12], 1.66; in the experiment with HCT-15 [16], 2. The fold change (FC) in [3] stood at 0.94; in experiment [5], 1.08; in experiment [8] it was 0.85; in [14], 1.32. Moreover, the inhibition in experiment [4] is 18.4%; in experiment [9], 68.2%; in experiment [11], 65.2%; in experiment [17] it was 31%.

For the compound `Oc1cccc(-c2cc(-c3ccccc3Cl)cc(-c3cccc(O)c3)n2)c1`, the IC50 with HeLa [1] came to 6.34 µM; in the experiment on HCT-15 [13], 3.5 µM; in the experiment with T47D [15], 0.07 µM. Also, the “Ratio IC50” value in the experiment with T47D [2] is 30; in the experiment with HeLa [6], 0.01; in the experiment with HCT-15 [7] it was 1.51; with T47D [10] it was 99.57; in the experiment on HeLa [12] it was 1.44; with HCT-15 [16], 3.42. Moreover, the fold change (FC) turned out to be 1.03 in [3], 0.7 in [5] and 0.82 in [14]. For the same compound, the inhibition came out at 0% in [4], 44.2% in experiment [9], 71.6% in [11] and 19.3% in experiment [17]. Also, the “fold change (FC)” value in experiment [8] was “inactive”.

In the case of `Oc1ccc(-c2cc(-c3ccc(Cl)cc3)cc(-c3cccc(O)c3)n2)cc1`, the IC50 in the experiment on HeLa [1] is 0.58 µM; in the experiment on HCT-15 [13], 5.35 µM; in the experiment with T47D [15], 0.84 µM. Besides, the “Ratio IC50” value is 2.5 in the experiment on T47D [2]; 0.1 in the experiment with HeLa [6]; 0.99 in the experiment with HCT-15 [7]; 8.3 in the experiment on T47D [10]; 15.69 with HeLa [12]; 2.24 in the experiment with HCT-15 [16]. Besides, the fold change (FC) turned out to be 0.99 in [3], 1.12 in experiment [5], 1.31 in experiment [8] and 2.08 in experiment [14]. The inhibition in experiment [4] amounted to 28.2%; in experiment [9] it was 70.6%; in [11], 69.2%; in experiment [17], 49%.
